Yeast life ext – extends the lifespan of yeast; S. cerevisiae growth with nicotinamide, OD615; deaD strain in restrictive glucose medium; inhibition of the nicotinamide effect, % at 10 µM; 0.68% of 130,000 active; AID 775;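 active means inhibition above a set limit, placed 3 SD over the median of all compounds, cut at about 26% in these data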;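 further: 0% = nicotinamide-treated wells and 100% = cells grown without nicotinamide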
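assay system = DeaD-strain S. cerevisiae | buffer or medium = restrictive glucose medium | reagent = 1.5 mM nicotinamide | compound = 10 µM single point, 0.25% DMSO | incubation = 48 h compound exposure at 30 °C, humidified | signal = OD615 measurement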
Measles CPE – protection of cells from measles virus; Measles virus-infected cells, CPE protection, absorbance; AID 841; 1.5% of 140,000 active; protection (pct of control), % at 4 µM; in the data active means protection mostly above about 24%, no sharp cut-off; inactive means mostly below about 26%
Yeast growth inh – reduces growth of yeast BB579 in restrictive medium. inhibition, % at 10 µM. AID 804. S. cerevisiae BB579 growth, OD615, 48 h. 0.51% of 140,000 active;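 active means inhibition above a set limit, 3 SD over the mean compound inhibition, cut at about 44% in these data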
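System: DeaD yeast strain BB579; buffer or medium: CSMM-D dextrose restrictive medium; technique: OD at 615 nm; schedule: 4 h cell preincubation, 48 h compound exposure, 30 °C humidified; doses: single 10 µM dose; controls: amphotericin B 10 µg/mL, positive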
RAM network inh – yeast RAM network inhibition. S. cerevisiae dse1pr::URA3 reporter, 5-FOA growth OD615, 2 d; analog-sensitive cbk1-as2 kinase mutant strain. inhibition, % at 50 µM. 1.8% of 190,000 active;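 active means inhibition above a set limit, 3 SD over mean compound inhibition, cut at about 8.4% in these data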;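 further: 0% = DMSO-only wells with no growth and 100% = 10 µM 1-NA-PP1 full growth; inhibition rescues growth on 5-FOA so higher OD means more RAM inhibition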
An asterisk follows results filed as active; · = not tested or not shown. Shown are actives, neighbours in structure and some others; about 3.6% of the full set was active somewhere.

SMILES | Yeast life ext | Measles CPE | Yeast growth inh | RAM network inh
C/C=C/C(=O)OCC(=O)Nc1nc2ccc(C)cc2s1 | 49* | 5 | -19 | 5
COc1ccc(Cl)cc1CSc1n[nH]c(C)n1 | -11 | 27* | -19 | 1
CN(C)Cc1ccccc1Cc1ccccc1 | 9 | 38* | -16 | 0
CC(C)c1ccc(C2=C(O)c3ccccc3C(=O)C2=O)cc1 | 46* | 7 | 5 | 1
Cc1ccc(SCC(=O)Nc2ccc(-c3nc4ccccc4[nH]3)cc2)cc1 | 3 | 5 | -25 | 1
Cc1ccc(C(=O)NNC(=S)NC(=O)c2ccc(Cl)cc2)cc1 | 95* | 3 | -32 | 1
O=C1OC2(CCCCC2)OC(=O)C1=CNc1nccs1 | 25 | 33 | -16 | 2
O=C(CCc1nnc(CCCCc2ccccc2)o1)NCc1cc(F)ccc1F | · | · | · | 11*
COCCN(C(=O)CSc1nnc(Nc2ccccc2F)s1)c1c(N)n(Cc2ccccc2)c(=O)[nH]c1=O | -24 | 6 | -18 | -2
O=C(OCc1ccc2c(c1)OCO2)c1cccc(S(=O)(=O)N2CCCCC2)c1 | 1 | 11 | -27 | 8.6*
CCc1ccccc1NC(=O)Nc1cccn(Cc2ccccc2F)c1=O | · | · | · | 2
O=C(CCN1C(=O)c2ccccc2C1=O)Nc1ccc(-c2nc3ccccc3s2)cc1 | 1 | · | -21 | 8.9*
Cc1ccc(N2CCOCC2)c2c1C(=O)c1ccccc1C2=O | -6 | 10 | 63* | 0
O=C(COc1ccc(Br)cc1)N1CCN(c2ccccc2)CC1 | -10 | 35* | -26 | 3
COc1ccc(OC)c(C2CC(=O)Nc3c2c(=O)[nH]c2ncnn32)c1 (configuration not stated) | · | · | · | 1
CCCCNc1cnn(-c2ccccc2)c(=O)c1Cl | · | · | · | 0
CC1Cc2ccccc2N1C(=O)CSc1nnc(Cn2nnc3ccccc32)n1C (configuration not stated) | -4 | 36* | -41 | 1
CCN(c1ccccc1)S(=O)(=O)c1cc(C(=O)Oc2ccc3c(C)cc(=O)oc3c2)ccc1C | 0 | 20 | -6 | 3
OCCNCCCCOc1ccc(OCc2ccccc2)cc1 | -5 | 5 | 4 | 0
CCN(CC)c1ccc(/C=C2/C(=O)c3ccc(C(=O)O)cc3C2=O)cc1 | 9 | 11 | -43 | 9.9*
CSC1=C(C#N)C(c2ccccc2Cl)C2=C(N1)c1ccccc1C2=O (configuration not stated) | 28* | 10 | -21 | 3
CC1Cc2cc(-c3csc(NC(=O)Cc4cccs4)n3)ccc2N1S(C)(=O)=O (configuration not stated) | 6 | 102* | -17 | 7
C/C(Cl)=C\Cn1c(Nc2ccccc2)nc2c1c(=O)n(C)c(=O)n2C | -13 | 25* | -38 | 4
Cc1cccc2nc(C(F)(F)F)nc(=O)n12 | -30 | 43* | -22 | 0
CCOc1ccccc1C(=O)Nc1ccccc1-c1ccccc1 | -3 | 7 | -25 | 9.6*
SMILES | Yeast life ext | Measles CPE | Yeast growth inh | RAM network inh
Cc1cc(C)n(C(=O)CNC(=O)C(c2ccccc2)c2ccccc2)n1 | · | 5 | -55 | 8.8*
CC1(C2(O)CC(c3ccccc3)ON2)CCCCC1 (configuration not stated) | 0 | 29* | -18 | 3
Cc1cc(C)n2nc(SCCCC(=O)c3ccc(F)cc3)nc2n1 | · | · | · | 2
O=C(CCc1nnc(Cc2ccc3c(c2)OCO3)o1)NC(c1ccccn1)C(F)(F)F (configuration not stated) | · | · | · | 1
O=C(c1ccccc1)[C@H]1CC=CC[C@H]1C(=O)O | 2 | 8 | -13 | 2
CCSc1nnc(NC(=O)COc2cccc3ccccc23)s1 | -6 | 8 | -40 | 9.7*
Cc1ccc(NC(=O)Cn2nnc(-c3ccccc3-n3cnnn3)n2)c(C)c1 | · | · | · | 2
COC(=O)C1CCN(C(=O)c2sc3nc(-c4ccc(F)cc4)cn3c2C)CC1 | -29 | 39* | -8 | 2
Cc1nc2ccc(NC(=O)c3cccc(C(F)(F)F)c3)cc2o1 | -29 | 61* | -31 | 2
COCCCN(C(=S)Nc1cc(Cl)cc(Cl)c1)C(C)c1ccncc1 (configuration not stated) | 41* | 17 | -36 | 0
CCOc1ccccc1NC(=S)N1CCC(c2nc3ccccc3o2)CC1 | -1 | 18 | -29 | 1
S=C(NCc1ccco1)N/N=C/c1ccc(Cl)cc1 | -3 | 6 | -39 | 3
Cc1cc2cc(C=C(C#N)C#N)c(Cl)nc2cc1C | 32* | 9 | -25 | 0
CCCC(=O)Nc1cc(C(F)(F)F)ccc1N1CCOCC1 | · | · | · | 1
Cc1ccccc1CN(C)C(C)C(=O)Nc1ccccc1F (configuration not stated) | · | · | · | 0
CC(C)(C)N(Cc1ccccc1)C(=O)CSc1nnc(CNc2ccc(F)cc2)o1 | -3 | 31 | -28 | 8.6*
COC(=O)CSc1ccc(S(=O)(=O)N2CCCCCC2)cc1[N+](=O)[O-] | · | · | · | 1
CCNc1nc(NCC)n2c(SC(C(=O)Nc3cc(C)ccc3C)c3ccccc3)nnc2n1 (configuration not stated) | -1 | 80* | -3 | 6
CCOC(=O)c1cc(OC(=O)c2ccccc2OC)n(-c2ccccc2)n1 | 22 | 1 | -3 | 1
N#Cc1c(N)nc2c3c(sc(=N)c2c1N)NC(=O)CC3c1c(F)cccc1Cl (configuration not stated) | -13 | 14 | -21 | 8.8*
O=C(COc1ncnc2ccccc12)NCC1CCCO1 (configuration not stated) | · | · | · | 1
CS(=O)(=O)c1ccc(Sc2nc3ccccc3s2)c([N+](=O)[O-])c1 | 8 | 7 | -16 | 3
CCOC(=O)c1sc(NC(=O)Nc2cccc(Cl)c2)cc1C | 3 | 2 | -54 | 9.0*
CCCc1cc(=O)[nH]c(SCC(=O)NC)n1 | -7 | 5 | 2 | 0
O=C1/C(=C/c2cccnc2)Oc2cc(OS(=O)(=O)c3ccc(F)cc3)ccc21 | 0 | 20 | -62 | 1
SMILES | Yeast life ext | Measles CPE | Yeast growth inh | RAM network inh
CN(C(=O)COC(=O)C1c2ccccc2Oc2ccccc21)C1CCS(=O)(=O)C1 (configuration not stated) | -7 | 2 | 16 | 1
CN(CCOC(=O)/C=C/c1ccco1)Cc1ccccc1 | · | · | · | 2
Cc1cc(C)n(C(=O)CNC(=O)Cc2ccccc2)n1 | -15 | 8 | 11 | 0
Cc1ccc(S(=O)(=O)N2CCC(C(=O)N/N=C/c3cccnc3)CC2)cc1 | -1 | 3 | -60 | 3
O=C1CCCC(=O)N1c1ccc(NCCOCCO)c([N+](=O)[O-])c1 | · | · | · | 2
CNC(=O)c1ccccc1-c1cn(C)c2ccccc2c1=O | · | · | · | 1
Cc1ccccc1C(=O)NC(=S)Nc1sc2c(c1C#N)CCC(C)C2 (configuration not stated) | -15 | 59* | -32 | 2
CC1CCCC(NC(=O)COC(=O)CCc2ccccc2)C1C (configuration not stated) | · | · | · | 0
O=C(N/N=C/c1ccccc1OCc1ccccc1)c1cccs1 | 7 | 22 | -22 | 4
CCCC(=O)NC(c1cccs1)c1cc([N+](=O)[O-])c2cccnc2c1O (configuration not stated) | -2 | 15 | 47* | 5

Assay outcomes as filed in PubChem.
